Test results published in ChEMBL document CHEMBL1142533, “Structure-based virtual screening and biological evaluation of Mycobacterium tuberculosis adenosine 5'-phosphosulfate reductase inhibitors” (J Med Chem, 2008).

Key:
[1] = Binding affinity to Mycobacterium tuberculosis APS reductase
Method in brief: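 Timed aliquots quenched in 2% charcoal/20 mM Na2SO3, radiolabeled sulfite in supernatant counted. kobs from single-exponential fit; Ki (=Kd) from kobs dependence on inhibitor concentration.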

[2] = test system: Mycobacterium tuberculosis; test: Inhibition of Mycobacterium tuberculosis APS reductase assessed as [35S]sulphite release at 100 uM
[3] = target: T1, Receptor-type tyrosine-protein phosphatase C (Homo sapiens) (UniProt P08575)
T1 sequence (whole entry): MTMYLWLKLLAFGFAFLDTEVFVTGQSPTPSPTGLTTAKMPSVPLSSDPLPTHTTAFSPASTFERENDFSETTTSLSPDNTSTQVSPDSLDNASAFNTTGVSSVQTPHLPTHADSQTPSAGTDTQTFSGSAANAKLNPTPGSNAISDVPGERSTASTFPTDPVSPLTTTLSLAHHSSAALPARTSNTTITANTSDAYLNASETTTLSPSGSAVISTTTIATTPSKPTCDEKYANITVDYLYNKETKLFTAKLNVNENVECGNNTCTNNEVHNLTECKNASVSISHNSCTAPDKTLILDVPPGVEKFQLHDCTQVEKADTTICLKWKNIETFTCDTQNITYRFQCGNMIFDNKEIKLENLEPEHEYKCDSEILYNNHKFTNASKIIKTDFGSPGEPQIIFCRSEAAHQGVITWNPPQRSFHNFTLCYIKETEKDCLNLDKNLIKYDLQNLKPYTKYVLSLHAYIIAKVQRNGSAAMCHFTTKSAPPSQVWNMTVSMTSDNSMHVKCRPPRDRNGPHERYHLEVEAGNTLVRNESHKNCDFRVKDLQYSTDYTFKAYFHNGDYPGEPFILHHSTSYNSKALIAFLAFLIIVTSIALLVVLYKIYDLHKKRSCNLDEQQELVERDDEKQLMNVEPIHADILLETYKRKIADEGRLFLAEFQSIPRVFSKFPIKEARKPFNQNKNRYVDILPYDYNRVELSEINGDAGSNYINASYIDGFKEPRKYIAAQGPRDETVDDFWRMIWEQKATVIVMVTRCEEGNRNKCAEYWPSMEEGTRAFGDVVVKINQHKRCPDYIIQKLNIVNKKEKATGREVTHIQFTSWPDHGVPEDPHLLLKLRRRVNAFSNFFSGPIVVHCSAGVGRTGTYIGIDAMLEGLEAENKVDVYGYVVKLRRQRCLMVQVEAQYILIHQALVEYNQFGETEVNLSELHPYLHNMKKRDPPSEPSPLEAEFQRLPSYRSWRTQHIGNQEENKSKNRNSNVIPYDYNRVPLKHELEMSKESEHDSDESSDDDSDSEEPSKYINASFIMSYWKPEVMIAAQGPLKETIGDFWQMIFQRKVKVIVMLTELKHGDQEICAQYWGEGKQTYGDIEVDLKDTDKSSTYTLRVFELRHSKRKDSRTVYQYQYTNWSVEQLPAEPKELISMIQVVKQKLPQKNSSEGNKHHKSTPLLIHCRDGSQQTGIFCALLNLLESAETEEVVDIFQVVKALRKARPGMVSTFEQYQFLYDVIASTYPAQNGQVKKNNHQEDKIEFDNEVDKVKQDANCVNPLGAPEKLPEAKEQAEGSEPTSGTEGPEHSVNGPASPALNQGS

| SMILES | Kd [1] [µM] | inhibition [2] [%] | Kinact [3] [M⁻¹ s⁻¹] |
| --- | --- | --- | --- |
| O=C(O)CCc1nnc2c3ccccc3c3ccccc3c2n1 | 46.9 | > 50 | – |
| O=C1c2cc(F)ccc2-c2cc(F)c([N+](=O)[O-])cc21 | 44.6 | – | – |
| O=C1c2ccccc2-c2cc([N+](=O)[O-])c([N+](=O)[O-])cc21 | 37.1 | > 50 | – |
| O=C1c2ccccc2-c2c1cc([N+](=O)[O-])cc2[N+](=O)[O-] | 48.1 | – | – |
| CC(=O)Nc1cc2c(cc1[N+](=O)[O-])-c1ccccc1C2=O | 31.8 | – | – |
| CC(=O)[C@H]1CC[C@H]2C34C=C[C@]5(C[C@@H](O)CC[C@]5(C)C3=CC[C@]12C)[C@H](C(=O)O)[C@@H]4C(=O)O | 127 | – | – |
| O=[N+]([O-])c1ccc(Sc2cccc[n+]2[O-])c2nonc12 | 19.5 | – | – |
| O=C(O)C[S+]([O-])c1ccc2c3c(cccc13)C(=O)c1ccccc1-2 (centres undefined) | 180 | – | – |
| Nc1nc(Sc2ccc([N+](=O)[O-])c3nonc23)c2nc[nH]c2n1 | 15.2 | > 90 | – |
| O=C1C(=O)c2cc([N+](=O)[O-])ccc2-c2ccccc21 | 6.81 | – | 4300 |
